SENP6 inh = SENP6 protease inhibitors, primary screen, biochemical, luminescence, uHTS; Sentrin-specific protease 6 (Homo sapiens), Q9GZR1; Recombinant SENP6 catalytic domain, aminoluciferin luminescence; inhibition, % at 10 µM; 330,000 compounds, 1.8% hits; AID 2599, 2010;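 active = inhibition above about 50% at the single tested dose, limit read from the data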;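 also: plate controls were DMSO wells with enzyme for no effect and DMSO wells lacking enzyme for full effect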
SENP8 block-1 = human SENP8 protease inhibitors, primary screen, biochemical, fluorescence, Nedd8 protein substrate, uHTS. Sentrin-specific protease 8 (Homo sapiens), Q96LD8. recombinant SENP8. inhibition, % at 20 µM. 360,000 compounds, 0.64% hits; in the data active = inhibition mostly above about 40%, no sharp cut-off; inactive = mostly below about 27%
Target sequence (Q96LD8 whole entry, looked up): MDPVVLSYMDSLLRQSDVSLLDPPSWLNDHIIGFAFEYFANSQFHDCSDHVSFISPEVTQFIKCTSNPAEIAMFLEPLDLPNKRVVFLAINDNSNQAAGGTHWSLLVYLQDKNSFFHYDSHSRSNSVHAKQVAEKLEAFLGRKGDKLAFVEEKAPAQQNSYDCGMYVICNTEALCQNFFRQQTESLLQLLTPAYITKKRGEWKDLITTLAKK
SENP7 block = SENP7 protease inhibitors, primary screen, biochemical, luminescence, uHTS. 330,000 compounds, 1.5% hits. AID 434973, 2010. recombinant SENP7, Z-RLRGG-aminoluciferin luminescence, 40 min. inhibition, % at 5 µM;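 active = inhibition above about 50% at the single test dose, limit read from the data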;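 also: plate controls were DMSO with enzyme for no effect and no enzyme buffer wells for full effect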
HSP90 refold inh = HSP90 inhibitors, primary screen, cell lysate, luminescence; Heat shock protein HSP 90 (rabbit reticulocyte lysate; luciferase refolding); Rabbit reticulocyte lysate, luciferase refolding luminescence, 3 h; inhibition, % at 5.6 µM; 290,000 compounds, 0.91% hits;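 active = inhibition above the screen-wide mean plus 3 SD, computed separately per campaign, cut at about 16% in these data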;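 also: 0% = DMSO wells and 100% = 60 µM geldanamycin wells; inhibitors lower the luminescence because luciferase stays unfolded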
SENP1 inh = human SENP1 catalytic domain inhibitors, primary screen, biochemical, FRET, uHTS; 360,000 compounds, 0.21% hits; inhibition, % at 10 µM; AID 624204, 2012; recombinant SENP1 catalytic domain, CyPet-SUMO1-YPet FRET cleavage;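 active = inhibition at least 30% at 10 µM, raw YFP signal under a set limit, fluorescence ratio 0.5 to 1.5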;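 also: 0% = enzyme with DMSO and 100% = no enzyme wells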
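Compound: 10 µM single point, 0.5% DMSO; Test system: hSENP1 catalytic domain, recombinant; Timing: 50 min reaction at room temperature; Technique: FRET, CFP and YFP emission; Control set: no-enzyme wells low, DMSO-plus-enzyme wells high control.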
SENP8 block-2 = SENP8 protease inhibitors, primary screen, biochemical, luminescence | Sentrin-specific protease 8 (Homo sapiens), Q96LD8 | 330,000 compounds, 1.2% hits | purified SENP8, Z-RLRGG-aminoluciferin cleavage | inhibition, % at 10 µM; in the data active = inhibition above about 50%
SENP8 confirm = SENP8 protease inhibitors, retest, confirmation, biochemical, luminescence, single concentration; 6,200 compounds, 40% hits; inhibition, % at 12.5 µM; shares compounds with SENP7 block; Recombinant SENP8, Z-RLRGG-aminoluciferin luminescence, 60 min;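 active = mean inhibition across replicates above about 50%, limit read from the data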
SENP6 confirm = SENP6 protease inhibitors, confirmation, biochemical, luminescence, single concentration. 6,200 compounds, 58% hits. recombinant SENP6, Z-RLRGG-aminoluciferin luminescence. inhibition, % at 12.5 µM. shares compounds with SENP7 block
SENP7 conf = SENP7 protease inhibitors, retest, confirmation, biochemical, luminescence, single concentration | shares compounds with SENP7 block | recombinant SENP7, Z-RLRGG-aminoluciferin luminescence, 40 min | inhibition, % at 12.5 µM | 6,200 compounds, 69% hits
Casp3 select = caspase-3 protease inhibitors, confirmation, selectivity assay for SENP inhibitor project, biochemical, single concentration; shares compounds with SENP7 block; purified caspase-3, Z-DEVD-aminoluciferin luminescence, 60 min; inhibition, % at 12.5 µM; 6,200 compounds, 60% hits; AID 488918, 2010;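 active = mean inhibition above about 50%, limit read from the data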;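 also: plate controls were enzyme with DMSO for no effect and wells without caspase-3 for full effect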
Target sequence (P42574 28-227 limits assumed): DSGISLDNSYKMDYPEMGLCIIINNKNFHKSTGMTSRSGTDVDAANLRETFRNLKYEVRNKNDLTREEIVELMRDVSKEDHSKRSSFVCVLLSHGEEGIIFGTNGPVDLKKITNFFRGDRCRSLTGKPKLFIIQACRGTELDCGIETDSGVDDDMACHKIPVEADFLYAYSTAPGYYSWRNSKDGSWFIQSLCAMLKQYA
SENP luc ctr = counter-screen for SENP inhibitors: luminescence interference; shares compounds with SENP7 block; Pre-incubated SENP8/Z-RLRGG-aminoluciferin, luciferase luminescence interference; inhibition, % at 12.5 µM; 6,200 compounds, 39% hits; AID 488919;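 active = mean inhibition above about 50% when retested at one dose, limit read from the data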;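 also: plate controls were DMSO wells with completed reaction for no effect and substrate without enzyme for full effect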
An asterisk follows results filed as active; i = inactive; . = no result shown. This is a sample that favours compounds with a hit; in the whole collection about 2.9% have one here.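 The calls were made as follows, unless noted: active = mean inhibition above about 50% in the one-dose retest (limit read from the data); inactive = the rest.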

SMILES	SENP6 inh	SENP8 block-1	SENP7 block	HSP90 refold inh	SENP1 inh	SENP8 block-2	SENP8 confirm	SENP6 confirm	SENP7 conf	Casp3 select	SENP luc ctr
Cc1ccc(NC(=O)CCN2C(=O)OC(C)(C)C2(C)O)cc1 (stereo not given)	-3.1	18.2	7.9	-3.1	-0.9	6.0	.	.	.	.	.
CC(C)c1ccc(/C=C/C2=NNC(=O)CC2)cc1	47.7	3.2	48.3	1.5	1.1	27.2	.	.	.	.	.
CC[C@H](C)C(C(=O)N1CCN(C(=O)OC(C)(C)C)CC1)n1cc(C(CC(C)C)NC(=O)OC(C)(C)C)nn1 (stereo not given in full)	-1.2	1.7	-5.6	-0.4	2.7	-8.3	.	.	.	.	.
CCc1ccc2oc(-c3cc(N)cc(C)c3O)nc2c1	78.7*	-110.1	53.6*	-2.1	-25.9	74.6*	35.2	50.1*	77.6*	58.4*	7.3
O=C(NC1CCCCC1)C(Cc1ccccc1)N1C(=O)C2C3CCC(C3)C2C1=O (stereo not given)	7.1	3.4	79.5*	-1.0	2.6	6.0	7.0	5.0	-5.2	-5.0	-11.9
Cc1nc(-c2ccc(Cl)cc2)sc1C(=O)O	81.4*	1.1	77.0*	10.6	2.0	84.8*	94.8*	94.7*	100.9*	88.4*	92.6*
FC(F)(F)c1ccc(-c2nc3ccccc3s2)cc1	.	-26.9	.	.	0.7	.	.	.	.	.	.
O=c1[nH]c(/C=C/c2ccccc2F)nc2ccccc12	91.7*	i	96.4*	12.7	-0.3	83.4*	75.6*	78.9*	89.4*	90.9*	22.0
Cc1ccc(C2(c3ccccc3)NC(=O)N(CC(=O)NCc3ccccc3)C2=O)cc1C (stereo not given)	-7.3	8.2	5.7	.	1.5	0.8	.	.	.	.	.
O=C(O)c1ccc(CCCc2ccccc2)cc1	.	9.0	.	.	2.3	.	.	.	.	.	.
COc1ccc(C(C#N)N2N=C(C)CC2c2ccccc2)cc1OC (stereo not given)	14.7	22.0	2.7	-0.1	0.8	2.1	.	.	.	.	.
CCc1sc(C(=O)Nc2nccs2)cc1C	80.0*	-7.5	79.9*	15.2	1.8	67.5*	83.2*	81.2*	95.9*	79.3*	14.6
CN1C(=O)CSC1=S	-18.0	1.0	0.1	-2.9	0.7	-1.5	.	.	.	.	.
O=C(Nc1nc2c(s1)CCCC2)c1ccc(N2C(=O)CCC2=O)cc1	3.0	-14.8	3.3	-5.8	1.4	-16.8	.	.	.	.	.
O=C(Nc1nc2ccc(F)cc2s1)c1cccs1	91.4*	-95.2	94.8*	5.0	0.0	91.9*	66.6*	96.0*	102.7*	93.2*	80.9*
Cc1ccc(NC(=O)c2ccccc2)cc1	-4.8	14.1	50.2*	-5.7	1.3	12.2	41.7	42.1	77.5*	72.0*	53.7*
OCc1ccccc1SSc1ccccc1CO	-9.5	28.0	3.3	.	0.3	-3.4	.	.	.	.	.
CCOC(=O)Cn1nc(C)n(-c2ccc(C)cc2)c1=O	-3.0	5.4	101.1*	-1.2	-0.1	7.0	2.9	1.4	-1.2	0.4	-1.1
